Key:
DU-145 = experiment: Cytotoxicity against prostate DU-145 human cancer cell line.; assay type: functional
Outline: (§1)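 GI50 = concentration giving 50% growth inhibition, from a screen of about 55 human cancer cell lines over a 10^-8 to 10^-4 M test range. Values come from two determinations where a population standard deviation is shown, otherwise from single determinations.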

HOP-62 = experiment: Cytotoxicity against lung HOP-62 human cancer cell line.; assay type: functional; outline: as §1
HCT-116 = experiment: Cytotoxicity against colon HCT116 human cancer cell line.; assay type: functional; outline: as §1
MDA-MB-435 [1] = experiment: In vitro cytotoxicity against MDA-MB-435 (Human breast cancer) cell line.; assay type: functional; outline: as §1
OVCAR-3 = experiment: Cytotoxicity against ovarian OVCAR-3 human cancer cell line.; assay type: functional; outline: as §1
SN12C = experiment: In vitro cytotoxicity against SN12C (Human renal cancer) cell line.; assay type: functional; outline: as §1
UACC-62 = experiment: In vitro cytotoxicity against UACC-62 (Human melanoma) cell line.; assay type: functional; outline: as §1
SF-539 [2] = experiment: Compound was tested for its cytotoxicity against CNS SF-539 Human cancer cell line; assay type: functional; outline: as §1
[3] = molecular target: T1, DNA topoisomerase 1 (Homo sapiens) (UniProt P11387); experiment: The activity was examined against DNA topoisomerase I mediated DNA cleavage using 3''-End-labelled 161 BP plasmid DNA. + indicates between 20 and 50% of the activity of 1 uM camptothecin
T1 sequence (whole entry): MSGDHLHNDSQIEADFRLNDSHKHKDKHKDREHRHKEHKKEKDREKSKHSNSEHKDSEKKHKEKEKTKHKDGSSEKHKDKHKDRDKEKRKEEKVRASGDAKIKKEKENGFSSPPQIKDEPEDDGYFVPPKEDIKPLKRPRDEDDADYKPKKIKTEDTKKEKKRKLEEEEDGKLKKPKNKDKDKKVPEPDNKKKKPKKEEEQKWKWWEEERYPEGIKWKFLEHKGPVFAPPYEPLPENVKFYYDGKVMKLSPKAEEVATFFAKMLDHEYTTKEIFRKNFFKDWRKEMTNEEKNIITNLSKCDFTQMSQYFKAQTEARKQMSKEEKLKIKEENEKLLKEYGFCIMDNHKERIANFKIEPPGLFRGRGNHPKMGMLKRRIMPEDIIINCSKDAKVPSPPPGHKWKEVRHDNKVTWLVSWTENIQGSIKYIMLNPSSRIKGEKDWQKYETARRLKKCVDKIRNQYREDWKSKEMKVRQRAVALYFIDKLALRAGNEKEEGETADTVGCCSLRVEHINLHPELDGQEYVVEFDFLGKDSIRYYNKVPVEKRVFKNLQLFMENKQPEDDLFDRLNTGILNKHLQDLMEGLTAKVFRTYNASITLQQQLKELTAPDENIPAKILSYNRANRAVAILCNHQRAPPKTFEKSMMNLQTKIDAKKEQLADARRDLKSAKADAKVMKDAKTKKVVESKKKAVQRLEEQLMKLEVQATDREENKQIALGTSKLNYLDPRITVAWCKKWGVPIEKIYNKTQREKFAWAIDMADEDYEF
Outline: (§2)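 A 161 bp PvuII–HindIII fragment of pBluescript SK(–) was 3'-end-labeled at the HindIII site with [α-32P]dCTP by Klenow fill-in. About 50 000 dpm per reaction was incubated with top1 and drug (0.1–300 μM) at 30 °C for 30 min, then stopped with 0.5% SDS (final). Products were run on 16% polyacrylamide/7 M urea gels at 51 °C and imaged by phosphorimager.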

[4] = molecular target: T1, DNA topoisomerase 1 (Homo sapiens); experiment: The activity was examined against DNA topoisomerase I mediated DNA cleavage using 3'-End-labelled 161 BP plasmid DNA; 0 indicates inactive; outline: as §2
[5] = molecular target: T1, DNA topoisomerase 1 (Homo sapiens); experiment: The activity was examined against DNA topoisomerase I mediated DNA cleavage using 3'-End-labelled 161 BP plasmid DNA. 0 indicates inactive; outline: as §2
SF-539 [6] = experiment: Compound was tested for its cytotoxicity against CNS SF-539 cell line; assay type: functional; settings: Homo sapiens; outline: as §1
MDA-MB-435 [7] = experiment: Compound was tested for its cytotoxicity against breast MDA-MB-435 Human cancer cell line; assay type: functional; outline: as §1
[8] = molecular target: T1, DNA topoisomerase 1 (Homo sapiens); experiment: The activity was examined against DNA topoisomerase I mediated DNA cleavage using 3''-End-labelled 161 BP plasmid DNA.+ indicates between 20 and 50% of the activity of 1 uM camptothecin; outline: as §2

| SMILES | GI50 (DU-145) | GI50 (HOP-62) | GI50 (HCT-116) | GI50 (MDA-MB-435 [1]) | GI50 (OVCAR-3) | GI50 (SN12C) | GI50 (UACC-62) | GI50 (SF-539 [2]) | Top1 cleavage activity [3] | Top1 cleavage activity [4] | Top1 cleavage activity [5] | GI50 (SF-539 [6]) | GI50 (MDA-MB-435 [7]) | Top1 cleavage activity [8] |
| --- | --- | --- | --- | --- | --- | --- | --- | --- | --- | --- | --- | --- | --- | --- |
| O=C(O)CCCn1c2c(c3ccccc3c1=O)C(=O)c1ccccc1-2 | 48 µM | 87 µM | 40 µM | > 100 µM | > 100 µM | 27 µM | 73 µM | – | – | – | – | – | – | – |
| CC[n+]1cc2cc(OC)c(OC)cc2c2c1-c1cc3c(cc1C2)OCO3 | 58 µM | 22 µM | 13 µM | 14 µM | 1.9 µM | 2.7 µM | – | 56 µM | – | – | – | – | – | – |
| COc1cc2c3c(n(CCCCO)c(=O)c2cc1OC)-c1cc2c(cc1C3=O)OCO2 | 0.36 µM | 0.7 µM | 1.4 µM | 10 µM | 3.7 µM | – | 0.99 µM | – | 20-50% of the activity of 1 uM camptothecin | – | – | – | – | – |
| O=C1c2ccccc2-c2c1c1ccccc1c(=O)n2CCCCCO | 3.4 µM | 4.4 µM | 3.9 µM | 41 µM | 93 µM | – | 14.3 µM | – | 20-50% of the activity of 1 uM camptothecin | – | – | – | – | – |
| COc1ccc(-n2c3c(c4cc(OC)c(OC)cc4c2=O)C(=O)c2cc4c(cc2-3)OCO4)cc1 | 76 µM | 20 µM | > 100 µM | > 100 µM | > 100 µM | > 100 µM | > 100 µM | > 100 µM | – | 0 | – | – | – | – |
| CCN1C(=O)c2cc(OC)c(OC)cc2[C@@H]2[C@H]1c1cc3c(cc1[C@@H]2O)OCO3 | > 100 µM | > 100 µM | > 100 µM | > 100 µM | > 100 µM | > 100 µM | – | > 100 µM | – | – | 0 | – | – | – |
| CCN1Cc2cc(OC)c(OC)cc2[C@@H]2[C@H]1c1cc3c(cc1[C@@H]2O)OCO3 | 41 µM | 30 µM | 35 µM | 25 µM | 24 µM | 26 µM | – | 50 µM | – | – | 0 | – | – | – |
| CCCn1c2c(c3ccccc3c1=O)C(=O)c1ccccc1-2 | – | – | – | – | – | – | – | – | – | – | 0 | – | – | – |
| COc1cc2c3c(n(CCCCCO)c(=O)c2cc1OC)-c1cc2c(cc1C3=O)OCO2 | 5.1 µM | 8.7 µM | > 100 µM | > 100 µM | > 100 µM | – | > 100 µM | – | 20-50% of the activity of 1 uM camptothecin | – | – | – | – | – |
| O=C1c2ccccc2-c2c1c1ccccc1c(=O)n2C1CC1 | > 100 µM | 61 µM | > 100 µM | – | > 100 µM | > 100 µM | 84 µM | – | – | – | 0 | > 100 µM | > 100 µM | – |
| COC(=O)Cn1c2c(c3ccccc3c1=O)C(=O)c1ccccc1-2 | > 100 µM | – | – | > 100 µM | > 100 µM | > 100 µM | > 100 µM | > 100 µM | – | – | 0 | – | – | – |
| O=C1c2ccccc2-c2oc(=O)c3ccccc3c21 | > 100 µM | > 100 µM | > 100 µM | > 100 µM | > 100 µM | > 100 µM | > 100 µM | > 100 µM | – | – | 0 | – | – | – |
| C=CCN1C(=O)c2cc(OC)c(OC)cc2[C@H]2C(=O)c3cc4c(cc3[C@H]21)OCO4 | 0.77 µM | 0.36 µM | 0.34 µM | – | 1.78 µM | – | 0.38 µM | – | – | – | 0 | – | 1.4 µM | – |
| Cn1c2c(c3ccccc3c1=O)C(=O)c1cc3c(cc1-2)OCO3 | > 100 µM | 22 µM | 54 µM | – | > 100 µM | > 100 µM | > 100 µM | – | – | – | – | – | – | 20-50% of the activity of 1 uM camptothecin |
| CCn1c2c(c3ccccc3c1=O)C(=O)c1ccccc1-2 | – | – | – | – | – | – | – | – | – | – | 0 | – | – | – |
| CCCCn1c2c(c3ccccc3c1=O)C(=O)c1cc3c(cc1-2)OCO3 | 38 µM | 17 µM | 2.9 µM | > 100 µM | 94 µM | 37 µM | 8.2 µM | 9 µM | – | – | – | – | – | 20-50% of the activity of 1 uM camptothecin |
| COc1cc2c3c(n(C)c(=O)c2cc1OC)-c1cc2c(cc1C3=O)OCO2 | 37 µM | 1.3 µM | 35 µM | 96 µM | – | 68 µM | 4.2 µM | 41 µM | – | – | – | – | – | – |
| CCCCn1c2c(c3cc(OC)c(OC)cc3c1=O)C(=O)c1cc3c(cc1-2)OCO3 | 16 µM | 16 µM | 45 µM | > 100 µM | 78 µM | – | 21 µM | – | – | – | – | – | – | 20-50% of the activity of 1 uM camptothecin |
| C=CCn1c2c(c3cc(OC)c(OC)cc3c1=O)C(=O)c1cc3c(cc1-2)OCO3 | 3.2 µM | 3.4 µM | 2.3 µM | 5.2 µM | 6.6 µM | 2.6 µM | – | 2.2 µM | – | – | – | – | – | 20-50% of the activity of 1 uM camptothecin |
| COc1cc2c3c(n(C)c(=O)c2cc1OC)-c1cc(OC)c(OC)c(OC)c1C3=O | > 100 µM | > 100 µM | > 100 µM | – | > 100 µM | > 100 µM | 55 µM | – | – | – | 0 | > 100 µM | > 100 µM | – |
